Screening results deposited in PubChem by Broad Institute.
A selection: hits, their analogues and other compounds. The true share with any hit is near 1.3%.
PDI turbidity = blocks human protein disulfide isomerase activity; P07237; PDI insulin aggregation turbidity, A650, 90 min; inhibition, % at 10 µM; hit rate 0.052% among 350,000; AID 588391;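 active means mean inhibition across replicates of 30% or more, whatever share of single replicates reach that level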
Target sequence (P07237 whole entry, looked up): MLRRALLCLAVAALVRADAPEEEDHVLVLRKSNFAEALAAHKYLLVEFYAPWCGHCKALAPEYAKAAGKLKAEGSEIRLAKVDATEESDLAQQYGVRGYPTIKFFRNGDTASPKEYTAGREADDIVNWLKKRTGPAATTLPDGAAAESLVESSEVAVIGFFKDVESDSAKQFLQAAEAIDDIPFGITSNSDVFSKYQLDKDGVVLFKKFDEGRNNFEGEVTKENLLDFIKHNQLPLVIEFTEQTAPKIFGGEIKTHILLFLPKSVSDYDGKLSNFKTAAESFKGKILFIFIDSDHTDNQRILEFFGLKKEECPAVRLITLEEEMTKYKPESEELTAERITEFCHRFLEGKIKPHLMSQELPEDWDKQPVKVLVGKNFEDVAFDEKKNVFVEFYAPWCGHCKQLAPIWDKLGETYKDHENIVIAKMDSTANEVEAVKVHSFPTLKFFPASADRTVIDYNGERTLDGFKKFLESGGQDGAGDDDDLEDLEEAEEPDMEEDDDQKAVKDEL
FN deposit inh = fibronectin deposition inhibition. hit rate 0.086% among 350,000. inhibition, % at 12.6 µM. AID 743247. AH1F fibroblasts, Alexa488-fibronectin deposition fluorescence, overnight;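 active means mean inhibition across replicates of 30% or more, regardless of how many single replicates reach that level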;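 further: positive control wells lacked labelled fibronectin entirely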
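Assay system: AH1F fibroblast monolayer, labelled fibronectin deposition. Amount: 10000 cells per well. Also added: labelled fibronectin 24 nM. Compound: single-point pinned compound. Incubation: cell attachment 1 h, compound and FN exposure overnight. Detection: fluorescence after three HBSS washes, excitation 485 nm, emission 525 nm. Read-out: inhibition of fibronectin deposition signal.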
AF4-AF9 inh = blocks AF4 peptide binding to human AF9; P42568; AlphaScreen, biotin-AF4 peptide binding to FLAG-AF9; inhibition, % at 10 µM; hit rate 0.47% among 350,000;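 active means every replicate reaching a set inhibition limit, whatever the replicate mean, cut at about 25% in these data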;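 further: 0% = plate neutral control median and 100% = total signal loss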
SIRT5 inh = inhibitors of human sirtuin-5 desuccinylase; Q9NXA8; hit rate 1.1% among 330,000; Purified SirT5, succinyl-peptide AMC, trypsin-coupled fluorescence; inhibition, % at 15 µM; in the data active means inhibition above about 15%
ERp5 inh = blocks human ERp5 reductase activity on insulin. Q15084. ERp5 insulin aggregation, absorbance 650 nm, 90 min. inhibition, % at 9.99 µM. hit rate 0.05% among 350,000. AID 651711;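 active means mean replicate inhibition above about 25%, with every replicate also reaching it, limit read from the data, passing the limit was not always enough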
* marks the source's active call; other numbers are inactive results; nt = not tested or not shown.

SMILES	PDI turbidity	FN deposit inh	AF4-AF9 inh	SIRT5 inh	ERp5 inh
CN(C)CCCNC(=O)C[C@H]1CC[C@H]2[C@@H](COC[C@H](O)CN2S(=O)(=O)c2ccc(F)cc2)O1	nt	-4	0	22*	3
Fc1cnc(N2CCN(c3ccccc3)CC2)nc1N1CCN(c2ccccc2)CC1	-9	30*	4	-2	2
COc1ccc(S(=O)(=O)N(C)C[C@@H]2Oc3ncc(C#CCN(C)C)cc3C(=O)N([C@H](C)CO)C[C@@H]2C)cc1	nt	-10	-3	21*	-2
c1ccc2oc(-c3[nH]ncc3CN(Cc3ccncc3)CC3CCCO3)cc2c1 (stereo unspecified)	-1	8	2	0	1
Nc1nnc(CC(=O)N/N=C/c2ccc(-c3cccc(C(=O)O)c3)o2)s1	0	5	0	20*	-12
COc1cc(/C=C/C=C2/CC/C(=C/C=C/c3ccc(O)c(OC)c3)C2=O)ccc1O	39*	2	4	4	1
Cc1ccc(S(=O)(=O)N[C@H]2CC[C@@H](CCNC(=O)Nc3ccc(Cl)cc3)O[C@H]2CO)cc1	nt	nt	14	103*	-4
C[C@@H]1CN([C@H](C)CO)C(=O)c2cc(C#CCN(C)C)cnc2O[C@H]1CN(C)Cc1ccccc1	nt	-1	2	-3	4
Cc1ccc(S(=O)(=O)N(C)C)cc1NC(=O)CSc1nnnn1-c1ccc(O)cc1	26	-3	-3	-3	1
COc1ccc(C(=O)COC(=O)C2CCC(=O)N2)cc1 (stereo unspecified)	-7	-4	1	17*	0
Cc1ccc(S(=O)(=O)Nc2ccc3c(c2)C(=O)N([C@H](C)CO)C[C@H](C)[C@H](CN(C)Cc2ccc(-c4ccccc4)cc2)O3)cc1	nt	nt	0	14	-1
CN(CC(=O)Nc1cccc(F)c1)C(=O)CCCc1c[nH]c2ccccc12	-1	3	6	-1	4
Cc1cc(C)n2nc(C(=O)Nc3ccc4c(c3)CCC4)nc2n1	1	4	-3	15*	3
Cc1cc(C(=O)NN=C2CC(=O)CC(C)(C)C2)c(C)o1	7	0	1	-1	8
C[C@@H]1CN([C@@H](C)CO)C(=O)c2cc(Br)cnc2O[C@H]1CN(C)Cc1ccccc1	nt	nt	0	1	-8
C[C@H](CO)N1C[C@H](C)[C@@H](CN(C)CC2CCCC2)Oc2cc(Br)ccc2S1(=O)=O	nt	-8	0	16*	1
COCC(=O)N1C[C@H]2CON(C)[C@H]2C[C@H]1c1cccc(-c2ccccc2OC)c1	-4	nt	-1	-3	2
O=C(CN1CCOCC1)N[C@@H]1CC[C@H](CCNC(=O)C2CCC2)O[C@@H]1CO	nt	0	0	3	-3
CO[C@H]1CN(C)C(=O)c2cc(NC(C)=O)ccc2OC[C@@H](C)N(C(=O)Cc2ccccn2)C[C@@H]1C	nt	-4	29*	0	-2
Cc1ncc(CO)c(/C=N/NC(=S)Nc2cccc(Cl)c2)c1O	-5	nt	nt	nt	nt
CCN(CC)Cc1cc(Nc2c3ccccc3nc3c4ccccc4n(C)c23)cc(CN(CC)CC)c1O	6	5	55*	0	5
C[C@H](CO)N1C[C@H](C)[C@H](CN(C)Cc2ccc(C(F)(F)F)cc2)Oc2ccc(NS(=O)(=O)c3ccc(F)cc3)cc2CC1=O	nt	nt	2	12	6
O=C1c2ccccc2C(=O)c2c1ccc1c(=O)n(C3CCCCC3)[nH]c21	-3	-2	nt	19*	0
Cc1noc(C)c1NC(=O)Nc1ccc2c(c1)CC(=O)N([C@H](C)CO)C[C@@H](C)[C@@H](CN(C)Cc1ccc(-c3ccccc3)cc1)O2	nt	nt	1	16*	-2
COc1cccc(C#Cc2ccc([C@@H]3[C@@H](CO)N4C(=O)CN(C(=O)c5ccccc5)C[C@H]34)cc2)c1	nt	nt	2	6	-1
SMILES	PDI turbidity	FN deposit inh	AF4-AF9 inh	SIRT5 inh	ERp5 inh
COCC#Cc1cnc2c(c1)C(=O)N([C@@H](C)CO)C[C@@H](C)[C@H](CN(C)C(=O)c1cccnc1)O2	nt	-14	-3	16*	2
COc1ccc(NC(=O)CN2CCCC2)cc1	2	0	2	-2	4
O=C(NCCOc1ccccc1)c1cc(C(=O)NCCOc2ccccc2)cc([N+](=O)[O-])c1	5	-8	nt	nt	nt
O=[N+]([O-])c1ccccc1S(=O)(=O)N1CCN(Cc2ccccc2)CC1	6	-6	7	-3	2
Cc1ccc(N2NC(=O)/C(=C/c3ccc(-c4ccc(Cl)c(C(=O)O)c4)o3)C2=O)cc1C	21	-3	7	1	-7
COc1ccccc1S(=O)(=O)N[C@@H]1CC[C@@H](CCNC(=O)C2CCC2)O[C@@H]1CO	nt	nt	-13	1	-2
O=c1oc2ccccc2c(NC(c2ccccc2)c2ccccc2)c1[N+](=O)[O-]	17	-2	nt	nt	nt
CCC(=O)N1CC(=O)N2[C@H](C1)[C@@H](c1ccc(C#CCC(C)C)cc1)[C@@H]2CO	nt	-10	-4	3	2
O=C(c1c(Cl)cccc1Cl)N1CCCCCC1	-11	nt	nt	nt	nt
Cc1ccc(S(=O)(=O)Nc2ccc3c(c2)CC(=O)N([C@@H](C)CO)C[C@H](C)[C@@H](CN(C)S(=O)(=O)c2cccs2)O3)cc1	nt	nt	-15	1	18
COCC#Cc1cnc2c(c1)C(=O)N([C@H](C)CO)C[C@@H](C)[C@H](CN(C)C(=O)Cc1ccccc1)O2	nt	nt	-2	31*	-4
Cc1nc(N)nc(N)c1CCCc1ccc(Cl)c(Cl)c1	2	-9	10	15*	5
C#CCOCCOCCOCCNc1nc(N2CCOCC2)nc(N2CCN(C(=O)[C@H](CCCCN)n3cc(CN)nn3)CC2)n1	-1	-1	32*	-8	6
O=C(Nc1c(C(=O)C2CC2)oc2ccccc12)c1ccc(Cl)cc1	-6	3	nt	nt	nt
Cc1noc(C)c1S(=O)(=O)Nc1ccc2c(c1)C(=O)N([C@H](C)CO)C[C@H](C)[C@@H](CN(C)Cc1ccc(C(F)(F)F)cc1)OCCCC[C@H](C)O2	nt	nt	2	25*	-3
CC(=Nc1ccccc1)c1sc2ccccc2c1O	-7	nt	26*	-3	-6
CN(C)CC/C=C1\c2ccccc2Sc2cc(F)c(Cl)cc21	7	7	28*	1	1
COc1ccc(NC(=O)Nc2ccc3c(c2)C(=O)N([C@@H](C)CO)C[C@@H](C)[C@H](CN(C)S(=O)(=O)c2ccccc2)OCCCC[C@@H](C)O3)cc1	nt	-7	-1	15*	0
CCOc1ccc(-c2csc3nc[nH]c(=O)c23)cc1	1	-4	-2	-4	0
CC(C)CC1C(=O)N(Cc2cn(CCC3OCCO3)nn2)CCS(=O)(=O)N1Cc1ccc(-c2cccc(N(C)C)c2)cc1 (stereo unspecified)	28	-11	21	10	1
Cc1ccc(NC(=O)NN(C)c2c(Cl)c(Cl)nn2C)cc1	-2	4	-2	-2	4
